Activity calls are given as the source filed them. The rule behind the calls is not given here.
Assays:
Format in all cases: cell-based
[1] = biological target: T1, von Hippel-Lindau disease tumor suppressor/Protein deacetylase HDAC6 (Homo sapiens, UniProt Q9UBN7+P40337); experiment: Protac activity at VHL/HDAC6 in human MM1S cells assessed as HDAC6 degradation at 100 nM measured after 6 hrs by ELISA
In short: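 Linker-length screen. MM1S cells were treated with degraders at 100 nM for 6 h, and HDAC6 protein level was quantified by in-cell ELISA.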
Target sequence in this assay (P40337 whole entry, looked up): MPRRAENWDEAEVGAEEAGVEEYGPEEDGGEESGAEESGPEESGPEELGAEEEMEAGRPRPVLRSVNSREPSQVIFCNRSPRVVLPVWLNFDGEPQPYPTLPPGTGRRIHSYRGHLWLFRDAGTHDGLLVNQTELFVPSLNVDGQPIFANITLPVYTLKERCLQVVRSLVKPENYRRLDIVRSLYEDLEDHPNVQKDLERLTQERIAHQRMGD
Target sequence in this assay (Q9UBN7 whole entry, looked up): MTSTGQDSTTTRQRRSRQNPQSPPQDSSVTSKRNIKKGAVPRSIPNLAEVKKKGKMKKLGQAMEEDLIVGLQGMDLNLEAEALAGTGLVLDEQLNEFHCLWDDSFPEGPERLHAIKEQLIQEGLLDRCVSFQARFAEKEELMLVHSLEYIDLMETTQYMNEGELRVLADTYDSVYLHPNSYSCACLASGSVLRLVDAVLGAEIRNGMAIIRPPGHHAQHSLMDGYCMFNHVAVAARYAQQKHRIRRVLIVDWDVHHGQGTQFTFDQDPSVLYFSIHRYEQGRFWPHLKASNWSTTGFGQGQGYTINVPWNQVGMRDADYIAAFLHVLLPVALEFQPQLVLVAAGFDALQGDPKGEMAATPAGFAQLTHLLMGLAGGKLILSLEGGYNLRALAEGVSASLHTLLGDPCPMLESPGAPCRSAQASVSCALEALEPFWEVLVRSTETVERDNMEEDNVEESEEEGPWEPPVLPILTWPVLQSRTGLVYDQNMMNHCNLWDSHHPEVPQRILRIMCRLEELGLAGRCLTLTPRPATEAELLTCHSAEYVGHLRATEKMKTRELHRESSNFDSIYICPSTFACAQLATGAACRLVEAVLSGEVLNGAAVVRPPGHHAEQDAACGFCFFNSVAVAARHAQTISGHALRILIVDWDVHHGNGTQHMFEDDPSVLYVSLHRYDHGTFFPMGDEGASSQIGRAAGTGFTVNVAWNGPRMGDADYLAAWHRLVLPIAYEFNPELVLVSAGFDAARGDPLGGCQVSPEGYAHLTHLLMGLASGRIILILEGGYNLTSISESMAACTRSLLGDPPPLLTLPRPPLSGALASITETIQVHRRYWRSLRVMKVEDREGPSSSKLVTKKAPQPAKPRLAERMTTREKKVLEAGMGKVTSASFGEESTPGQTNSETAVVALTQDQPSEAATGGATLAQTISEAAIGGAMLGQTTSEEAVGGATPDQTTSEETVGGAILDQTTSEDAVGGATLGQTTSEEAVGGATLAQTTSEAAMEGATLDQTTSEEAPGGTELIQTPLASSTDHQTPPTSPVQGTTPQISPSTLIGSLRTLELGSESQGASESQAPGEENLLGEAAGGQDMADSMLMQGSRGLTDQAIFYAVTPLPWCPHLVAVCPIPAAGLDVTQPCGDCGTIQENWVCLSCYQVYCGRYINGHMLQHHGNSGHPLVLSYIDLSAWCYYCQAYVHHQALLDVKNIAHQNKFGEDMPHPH

[2] = biological target: T1, von Hippel-Lindau disease tumor suppressor/Protein deacetylase HDAC6; experiment: Protac activity at VHL/HDAC6 in human MM1S cells assessed as HDAC6 degradation at 100 nM measured after 6 hrs by Western blot analysis
In short: (§1)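 MM1S cells were treated with degraders at 100 nM for 6 h. Lysates were analysed by Western blot for HDAC6 and acetylated tubulin.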
Target sequence in this assay (P40337 whole entry, looked up): as the sequence (P40337 whole entry, looked up) above
Target sequence in this assay (Q9UBN7 whole entry, looked up): as the sequence (Q9UBN7 whole entry, looked up) above

[3] = biological target: T1, von Hippel-Lindau disease tumor suppressor/Protein deacetylase HDAC6; experiment: Protac activity at VHL/HDAC6 in human MM1S cells assessed as increase in tubulin acetylation at 100 nM measured after 6 hrs by Western blot analysis; in short: as §1
Target sequence in this assay (P40337 whole entry, looked up): as the sequence (P40337 whole entry, looked up) above
Target sequence in this assay (Q9UBN7 whole entry, looked up): as the sequence (Q9UBN7 whole entry, looked up) above

[4] = biological target: T1, von Hippel-Lindau disease tumor suppressor/Protein deacetylase HDAC6; experiment: Protac activity at VHL/HDAC6 in human MM1S cells measured after 6 hrs by ELISA
In short: (§2)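 MM1S multiple myeloma cells exposed to degraders for 6 h. HDAC6 protein level was read by in-cell ELISA; dose-response ran from 1 nM to 3 μM. DC50 and Dmax were derived from the dose-response curve.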

[5] = biological target: T1, von Hippel-Lindau disease tumor suppressor/Protein deacetylase HDAC6; experiment: Protac activity at VHL/HDAC6 in human MM1S cells measured after 6 hrs by ELISA relative to control; in short: as §2
Target sequence in this assay (P40337 whole entry, looked up): as the sequence (P40337 whole entry, looked up) above
Target sequence in this assay (Q9UBN7 whole entry, looked up): as the sequence (Q9UBN7 whole entry, looked up) above

[6] = biological target: T1, von Hippel-Lindau disease tumor suppressor/Protein deacetylase HDAC6; experiment: Protac activity at VHL/HDAC6 in human MM1S cells assessed as HDAC6 degradation at 10 nM measured after 4 hrs by Western blot analysis
In short: (§3)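 Dose-response in MM1S cells treated with degrader from 1 nM to 30 μM for 4 h. Lysates were immunoblotted for HDAC6 and acetylated tubulin.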
Target sequence in this assay (P40337 whole entry, looked up): as the sequence (P40337 whole entry, looked up) above
Target sequence in this assay (Q9UBN7 whole entry, looked up): as the sequence (Q9UBN7 whole entry, looked up) above

[7] = biological target: T1, von Hippel-Lindau disease tumor suppressor/Protein deacetylase HDAC6; experiment: Protac activity at VHL/HDAC6 in human MM1S cells assessed as HDAC6 degradation at 100 nM measured after 4 hrs by Western blot analysis; in short: as §3
Target sequence in this assay (P40337 whole entry, looked up): as the sequence (P40337 whole entry, looked up) above
Target sequence in this assay (Q9UBN7 whole entry, looked up): as the sequence (Q9UBN7 whole entry, looked up) above

[8] = biological target: T1, von Hippel-Lindau disease tumor suppressor/Protein deacetylase HDAC6; experiment: Protac activity at VHL/HDAC6 in human MM1S cells assessed as compound-VHL complex formation at 3 uM after 6 hrs
[9] = biological target: T1, von Hippel-Lindau disease tumor suppressor/Protein deacetylase HDAC6; experiment: Protac activity at VHL/HDAC6 in human MM1S cells assessed as compound-HDAC6 complex formation at 3 uM after 6 hrs
[10] = biological target: T1, von Hippel-Lindau disease tumor suppressor/Protein deacetylase HDAC6; experiment: Protac activity at VHL/HDAC6 in human MM1S cells assessed as induction of tubulin acetylation after 4 hrs by Western blot analysis; in short: as §3
[11] = biological target: T1, von Hippel-Lindau disease tumor suppressor/Protein deacetylase HDAC6; experiment: Protac activity at VHL/HDAC6 in human MM1S cells assessed as induction of tubulin acetylation at 1 uM after 4 hrs by Western blot analysis; in short: as §3
[12] = biological target: T1, von Hippel-Lindau disease tumor suppressor/Protein deacetylase HDAC6; experiment: Protac activity at VHL/HDAC6 in human MM1S cells assessed as increase in tubulin acetylation at 300 nM after 4 hrs by Western blot analysis; in short: as §3
[13] = biological target: von Hippel-Lindau disease tumor suppressor/Histone deacetylase 1 (Homo sapiens) (UniProt Q13547+P40337); experiment: Protac activity at VHL/HDAC1 in human MM1S cells assessed as HDAC1 degradation at 100 nM after 4 hrs by Western blot analysis
[14] = biological target: von Hippel-Lindau disease tumor suppressor/Histone deacetylase 2 (Homo sapiens) (UniProt Q92769+P40337); experiment: Protac activity at VHL/HDAC2 in human MM1S cells assessed as HDAC2 degradation at 100 nM after 4 hrs by Western blot analysis
[15] = biological target: von Hippel-Lindau disease tumor suppressor/Histone deacetylase 3 (Homo sapiens) (UniProt O15379+P40337); experiment: Protac activity at VHL/HDAC3 in human MM1S cells assessed as HDAC3 degradation at 100 nM after 4 hrs by Western blot analysis
[16] = biological target: von Hippel-Lindau disease tumor suppressor/Histone deacetylase 4 (Homo sapiens) (UniProt P56524+P40337); experiment: Protac activity at VHL/HDAC4 in human MM1S cells assessed as HDAC4 degradation at 100 nM after 4 hrs by Western blot analysis
[17] = biological target: von Hippel-Lindau disease tumor suppressor/Histone deacetylase 5 (Homo sapiens) (UniProt Q9UQL6+P40337); experiment: Protac activity at VHL/HDAC5 in human MM1S cells assessed as HDAC5 degradation at 100 nM after 4 hrs by Western blot analysis
[18] = biological target: von Hippel-Lindau disease tumor suppressor/Histone deacetylase 7 (Homo sapiens) (UniProt Q8WUI4+P40337); experiment: Protac activity at VHL/HDAC7 in human MM1S cells assessed as HDAC7 degradation at 100 nM after 4 hrs by Western blot analysis
[19] = biological target: von Hippel-Lindau disease tumor suppressor/DNA-binding protein Ikaros (Homo sapiens) (UniProt P40337+Q13422); experiment: Protac activity at VHL/IKZF1 in human MM1S cells assessed as IKZF1 degradation at 100 nM after 4 hrs by Western blot analysis
[20] = biological target: von Hippel-Lindau disease tumor suppressor/Zinc finger protein Aiolos (Homo sapiens) (UniProt P40337+Q9UKT9); experiment: Protac activity at VHL/IKZF3 in human MM1S cells assessed as IKZF3 degradation at 100 nM after 4 hrs by Western blot analysis
[21] = biological target: T1, von Hippel-Lindau disease tumor suppressor/Protein deacetylase HDAC6; experiment: Protac activity at VHL/HDAC6 in human MM1S cells assessed as tubulin acetylation at 100 nM to 1 microM after 6 hrs by Western blot analysis
[22] = biological target: T1, von Hippel-Lindau disease tumor suppressor/Protein deacetylase HDAC6; experiment: Protac activity at VHL/HDAC6 in human MM1S cells assessed as reduction in protein level at 100 nM after 30 mins by Western blot analysis
[23] = biological target: T1, von Hippel-Lindau disease tumor suppressor/Protein deacetylase HDAC6; experiment: Protac activity at VHL/HDAC6 in human MM1S cells assessed as reduction in protein level at 100 nM after 4 hrs by Western blot analysis
[24] = biological target: T1, von Hippel-Lindau disease tumor suppressor/Protein deacetylase HDAC6; experiment: Protac activity at VHL/HDAC6 in human MM1S cells assessed as HDAC6 degradation at 100 nM pretreated for 1 hr in presence of proteasome inhibitor MG132 by Western blot analysis
In short: (§4)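 MM1S cells were pretreated for 1 h with a pathway inhibitor or competing ligand, then given degrader at 100 nM. HDAC6 was read by Western blot. Pretreatment levels: MG132 1 μM, bortezomib 1 μM, MLN4924 5 μM, Next-A 5 μM; VHL-1 was titrated.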

[25] = biological target: T1, von Hippel-Lindau disease tumor suppressor/Protein deacetylase HDAC6; experiment: Protac activity at VHL/HDAC6 in human MM1S cells assessed as HDAC6 degradation at 100 nM pretreated for 1 hr in presence of proteasome inhibitor Bortezomib by Western blot analysis; in short: as §4
[26] = biological target: T1, von Hippel-Lindau disease tumor suppressor/Protein deacetylase HDAC6; experiment: Protac activity at VHL/HDAC6 in human MM1S cells assessed as HDAC6 degradation at 100 nM pretreated for 1 hr in presence of HDAC6 inhibitor Next-A by Western blot analysis; in short: as §4
[27] = biological target: T1, von Hippel-Lindau disease tumor suppressor/Protein deacetylase HDAC6; experiment: Protac activity at VHL/HDAC6 in human MM1S cells assessed as HDAC6 degradation at 100 nM pretreated for 1 hr in presence of 5 uM VHL-1 by Western blot analysis; in short: as §4
[28] = biological target: T1, von Hippel-Lindau disease tumor suppressor/Protein deacetylase HDAC6; experiment: Protac activity at VHL/HDAC6 in human HEK293T cells assessed as induction of HDAC degradation by Western blot analysis; conditions: HEK-293T
[29] = biological target: T1, von Hippel-Lindau disease tumor suppressor/Protein deacetylase HDAC6; experiment: Protac activity at VHL/HDAC6 in human A549 cells assessed as induction of HDAC degradation by Western blot analysis
[30] = biological target: T1, von Hippel-Lindau disease tumor suppressor/Protein deacetylase HDAC6; experiment: Protac activity at VHL/HDAC6 in human MCF7 cells assessed as induction of HDAC degradation by Western blot analysis
[31] = biological target: T1, von Hippel-Lindau disease tumor suppressor/Protein deacetylase HDAC6; experiment: Protac activity at VHL/HDAC6 in human U87MG cells assessed as induction of HDAC degradation by Western blot analysis; conditions: U-87MG ATCC
[32] = biological target: T2, von Hippel-Lindau disease tumor suppressor/Protein deacetylase HDAC6 (Mus musculus) (UniProt Q9Z2V5+P40338); experiment: Protac activity at VHL/HDAC6 in mouse 4935 cells assessed as HDAC6 degradation at 10 nM to 10 uM after 6 hrs by Western blot analysis
T2 sequence (P40338 whole entry, looked up): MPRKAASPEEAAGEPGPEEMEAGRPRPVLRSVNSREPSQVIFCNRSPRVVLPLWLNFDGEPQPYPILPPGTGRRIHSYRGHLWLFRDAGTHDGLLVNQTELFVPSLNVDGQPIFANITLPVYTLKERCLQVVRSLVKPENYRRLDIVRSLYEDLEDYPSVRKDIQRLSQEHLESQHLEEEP
T2 sequence (Q9Z2V5 whole entry, looked up): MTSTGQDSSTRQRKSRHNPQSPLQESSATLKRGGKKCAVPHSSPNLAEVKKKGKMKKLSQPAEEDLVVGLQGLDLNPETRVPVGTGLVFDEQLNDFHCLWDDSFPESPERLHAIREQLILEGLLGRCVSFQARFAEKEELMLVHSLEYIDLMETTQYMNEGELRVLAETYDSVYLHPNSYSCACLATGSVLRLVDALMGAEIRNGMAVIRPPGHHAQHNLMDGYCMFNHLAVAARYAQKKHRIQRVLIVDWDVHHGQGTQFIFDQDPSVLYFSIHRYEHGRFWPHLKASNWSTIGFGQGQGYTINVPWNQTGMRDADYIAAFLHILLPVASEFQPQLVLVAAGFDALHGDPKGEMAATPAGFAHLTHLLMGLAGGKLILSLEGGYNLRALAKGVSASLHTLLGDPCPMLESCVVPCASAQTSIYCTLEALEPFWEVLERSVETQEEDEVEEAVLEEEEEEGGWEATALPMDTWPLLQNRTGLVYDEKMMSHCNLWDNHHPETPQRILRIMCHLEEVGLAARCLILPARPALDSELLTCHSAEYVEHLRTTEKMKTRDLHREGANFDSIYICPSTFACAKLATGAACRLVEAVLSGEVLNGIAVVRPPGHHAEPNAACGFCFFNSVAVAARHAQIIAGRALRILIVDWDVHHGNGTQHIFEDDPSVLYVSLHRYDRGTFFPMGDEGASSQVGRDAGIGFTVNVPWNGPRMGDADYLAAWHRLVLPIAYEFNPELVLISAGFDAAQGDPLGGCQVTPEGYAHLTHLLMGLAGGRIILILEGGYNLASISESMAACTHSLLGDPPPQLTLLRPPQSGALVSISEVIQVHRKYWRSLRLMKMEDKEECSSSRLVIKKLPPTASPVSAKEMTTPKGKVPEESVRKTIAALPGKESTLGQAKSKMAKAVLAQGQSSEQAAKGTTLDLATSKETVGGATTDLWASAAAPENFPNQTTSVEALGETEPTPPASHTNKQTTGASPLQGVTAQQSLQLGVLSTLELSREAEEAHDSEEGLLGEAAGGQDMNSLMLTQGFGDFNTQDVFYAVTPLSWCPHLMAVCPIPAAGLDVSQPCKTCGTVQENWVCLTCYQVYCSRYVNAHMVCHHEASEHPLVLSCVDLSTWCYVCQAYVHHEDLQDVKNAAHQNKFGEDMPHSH
In short: (§5)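 Mouse 4935 cells were treated with degraders for 6 h, then analysed by Western blot for HDAC6 and acetylated tubulin.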

[33] = biological target: T2, von Hippel-Lindau disease tumor suppressor/Protein deacetylase HDAC6 (Mus musculus); experiment: Protac activity at VHL/HDAC6 in mouse 4935 cells assessed as tubulin acetylation at 10 nM to 10 uM after 6 hrs by Western blot analysis; in short: as §5
[34] = biological target: T3, von Hippel-Lindau disease tumor suppressor/Protein deacetylase HDAC6 (Mus musculus, UniProt Q9Z2V5+P40338); experiment: Protac activity at VHL/HDAC6 in mouse 4935 cells assessed as HDAC6 degradation after 6 hrs by ELISA
T3 sequence (Q9Z2V5 whole entry): as the sequence (Q9Z2V5 whole entry, looked up) above
T3 sequence (P40338 whole entry): as the sequence (P40338 whole entry, looked up) above

[35] = biological target: T3, von Hippel-Lindau disease tumor suppressor/Protein deacetylase HDAC6; experiment: Protac activity at VHL/HDAC6 in mouse 4935 cells assessed as HDAC6 degradation after 6 hrs by Western blot analysis; in short: as §5
[36] = biological target: T2, von Hippel-Lindau disease tumor suppressor/Protein deacetylase HDAC6 (Mus musculus); experiment: Protac activity at VHL/HDAC6 in mouse 4935 cells assessed as HDAC6 degradation after 6 hrs by ELISA relative to control

Activity [1]: Active | Activity [2]: Active | Activity [3]: Active | DC50 [4]: 7.1 nM | Emax [5]: 90% | Activity [6]: Active | Activity [7]: Active | Activity [8]: Active | Activity [9]: Active | Activity [10]: Dose-dependent effect | Activity [11]: Active | Activity [12]: Active | Activity [13]: inactive | Activity [14]: inactive | Activity [15]: inactive | Activity [16]: inactive | Activity [17]: inactive | Activity [18]: inactive | Activity [19]: inactive | Activity [20]: inactive | Activity [21]: Active | Activity [22]: Active | Activity [23]: Active | Activity [24]: inactive | Activity [25]: inactive | Activity [26]: inactive | Activity [27]: inactive | Activity [28]: Dose-dependent effect | Activity [29]: Dose-dependent effect | Activity [30]: Dose-dependent effect | Activity [31]: Dose-dependent effect | Activity [32]: Active | Activity [33]: Active | DC50 [34]: 4.3 nM | DC50 [35]: 12 nM | Emax [36]: 57%
Compound: CCCCN(Cc1ccc(C(=O)NO)cc1)C(=O)Nc1ccc(OCCCCCCCCCCCn2cc(CCCCC(=O)N[C@H](C(=O)N3C[C@H](O)C[C@H]3C(=O)NCc3ccc(-c4scnc4C)cc3)C(C)(C)C)nn2)cc1
